MT1-MMP act inh – blocks activation of human MT1-MMP. P50281. HT1080 RFP-PRO-GFP cells, GFP/RFP ratio fluorescence, overnight; percent of plate control window, DMSO zero. GFP/RFP ratio change, % at 20 µM. 0.061% of 360,000 active;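 active = GFP/RFP ratio change of at least 30% with cell ATP level not reduced by more than half and red fluorescence within 50% of control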
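Assay system – RFP-PRO-GFP reporter HT1080 cells · Compound dosing – single dose of 20 µM compound, 1% DMSO final · Incubation – overnight compound exposure at 37 °C · Measure – GFP/RFP fluorescence ratio · Benchmarks – DMSO wells and RFP-L50D-GFP cells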
Rin1-Abl PPI inh – blocks binding of human Rin1 to Abl; TR-FRET Rin1/Abl binding, biochemical; 0.4% of 360,000 active; inhibition, % at 7.35 µM; in the data active = inhibition above about 5%, passing the limit was not always enough
SKN-1 inh – C. elegans SKN-1 inhibition; C. elegans VP596 Pgst-4::GFP/RFP ratio, acrylamide-induced, 24 h; AID 624304; inhibition, % at 21.8 µM; 0.49% of 360,000 active;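 active = interference check ratio from 0.5 to 1.5 plus GFP to RFP signal ratio inhibition reaching or exceeding a fixed threshold, cut at about 30% in these data, passing the limit was not always enough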
Arr AP2 block – inhibitors of human beta-arrestin and AP2 interaction; inhibition, % at 10 µM; FITC-arrestin peptide / GST-AP2 beads, flow cytometry; AP2 beta2 appendage carries R879A mutation; AID 504490; 0.31% of 340,000 active;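 active = inhibition above a set limit, near 3 SD of compounds lacking own fluorescence, cut at about 54% in these data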;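 also: plate controls were DMSO wells for no effect and 5 µM unlabelled arrestin peptide for full effect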
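test system = AP2 appendage R879A on GSH beads | buffer or medium = PBS plus Tween 20 (0.05%) and BSA (0.1%) | incubation = 12 min plus 1 h, RT | detection = bead flow cytometry, FITC channel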
TbMetRS inhib – Trypanosoma brucei MetRS inhibition; purified T. brucei MetRS, ATP depletion, Kinase-Glo luminescence; inhibition, % at 11.9 µM; 0.4% of 360,000 active;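 active = inhibition above a per-plate cutoff of the control wells' mean inhibition plus 3 SD, cut at about 5.5% in these data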;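 also: 0% = DMSO wells median and 100% = median of wells with control inhibitor compound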
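Test system – parasite MetRS enzyme · Reagent – substrates ATP, L-methionine and bulk Escherichia coli tRNA · Doses – 11.9 µM compound single dose, 0.9% DMSO · Times – 15 min enzyme-compound preincubation, 2 h reaction, 10 min detection, 25 °C · Signal – Kinase-Glo luminescence, ATP depletion format · Controls – DMSO-only wells as low control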
Tb MetRS conf – Trypanosoma brucei MetRS inhibition confirmed; T. brucei MetRS enzyme, luminescence (ATP depletion); shares compounds with TbMetRS inhib; inhibition, % at 11.9 µM; 93% of 1,400 active; in the data active = inhibition above about 7%
Jurkat tox – counter-screen for T. brucei MetRS inhibitors: Jurkat cell cytotoxicity; Jurkat cells viability, ATP luminescence; inhibition, % at 8.3 µM; 12% of 1,400 active; shares compounds with TbMetRS inhib; in the data active = inhibition above about 15%;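 also: 0% = vehicle and 100% = reference inhibitor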
TbMetRS FP orth – inhibits T. brucei methionyl tRNA synthetase in orthogonal FP test; AID 651607; purified T. brucei MetRS, fluorescence polarization; shares compounds with TbMetRS inhib; 44% of 1,400 active; inhibition, % at 11.9 µM; in the data active = inhibition above about 17%;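 also: 0% = vehicle wells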
Starred values were filed as active, the others as inactive; / = not tested or not shown. Most compounds without a hit are left out; they make up all but 1.6% or so of the library.

SMILES | MT1-MMP act inh | Rin1-Abl PPI inh | SKN-1 inh | Arr AP2 block | TbMetRS inhib | Tb MetRS conf | Jurkat tox | TbMetRS FP orth
CC(Oc1ccccc1F)C(=O)NNC(=O)c1ccc(-n2cncn2)c([N+](=O)[O-])c1 (stereo not given) | 1 | 5 | 11 | 35 | 5 | / | / | /
CCN1C(=O)[C@@H]2[C@@H]3CN(S(=O)(=O)c4ccc(C)cc4)[C@@H](c4ccccc4F)[C@@H]3C(=O)C[C@@H]2C1=O | 3 | 1 | 7 | / | -1 | / | / | /
O=C(Nc1ccc(Br)cc1)c1cccc(S(=O)(=O)Nc2ccccn2)c1 | 1 | -2 | 13 | -4 | 0 | / | / | /
O=C(Nc1cccc(S(=O)(=O)N2CCOCC2)c1)c1ccc(Cl)c([N+](=O)[O-])c1 | 7 | 0 | 9 | -10 | 7.7* | 19* | 21* | 15
Cc1cc(NS(=O)(=O)c2ccc(NC(=O)Nc3ccccc3)cc2)no1 | 3 | 2 | -7 | 31 | 8.4* | 16* | 5 | -4
O=C(CSc1nc2ncc(Br)cc2[nH]1)c1ccc([N+](=O)[O-])cc1 | 3 | 3 | -1 | 0 | 18* | 52* | 2 | 24*
CC1(Oc2ccc(CC#N)cc2)CCN(Cc2ccc(-n3ccnc3)cc2)C1 (stereo not given) | -1 | -8 | 1 | / | 0 | / | / | /
C[C@H](NC(=O)CCCOc1ccc(Cl)cc1Cl)c1nnc2ccccn12 | 0 | -2 | 3 | -10 | 7.4* | 16* | 1 | 6
Cc1ccc(-c2cn(-c3ccccc3)c(SCC(N)=O)n2)cc1C | -10 | -2 | 16 | -1 | 0 | / | / | /
CCCNC(=O)c1noc2c1CCc1ccccc1-2 | 3 | 3 | 29 | -13 | 0 | / | / | /
O=C(CSc1nnc(Nc2ccccc2)s1)NC1CCS(=O)(=O)C1 (stereo not given) | 2 | 1 | 12 | -3 | 9.4* | 27* | 0 | 9
Cc1cc(Cl)ccc1OCC(=O)NCC(=O)N/N=C/c1ccco1 | 5 | -2 | -2 | 3 | 6.8* | 71* | 7 | 20*
N#Cc1c(N)n(C2OC(CO)C(O)C2O)c2ncnc(N)c12 (stereo not given) | -2 | 2 | -3 | -2 | 7.8* | 30* | 97* | 10
C=CCNC(=S)NNC(=O)Cn1c(-c2ccccc2)cc(=O)n2ncnc12 | -3 | 2 | -7 | -9 | 10* | 17* | 11 | 12
CN(C(=O)c1ccc(NC(=O)Cc2ccc(NC(=O)C3CCN(C(=O)C4CCC4)CC3)cc2)cc1)C1CCCC1 | 3 | 5 | -7 | -16 | 0 | / | / | /
O=C(NCc1nc2ccccc2[nH]1)c1cccc(S(=O)(=O)N2CCCC2)c1 | -2 | 2 | -18 | 27 | 7.9* | 19* | -7 | 14
Cc1ccc2nc(-c3ccc(SCC(=O)Nc4ccc5c(c4)OCCO5)nc3)[nH]c2c1 | 7 | 0 | -6 | 0 | 7.4* | 8.6* | 14 | 18*
COc1cccc(C(c2c(C)[nH]n(-c3ccccc3)c2=O)c2c(C)[nH]n(-c3ccccc3)c2=O)c1O | 9 | 6 | 2 | 27 | 8.1* | 2 | -2 | 2
C(=C\c1ccccc1)/CN1CCN(C(c2cccc3ccccc23)c2nnnn2C2CCCC2)CC1 (stereo not given) | -1 | 2 | 0 | / | 0 | / | / | /
Cc1nnsc1SCCNC(=O)Nc1ccc(Cl)cc1 | 0 | -1 | 3 | 33 | 6.5* | 12* | 11 | 15
NS(=O)(=O)c1ccc(NC(=S)NCc2cccc(Cl)c2)cc1 | 5 | -1 | -5 | 1 | 17* | 36* | 29* | 12
COc1cc2c(cc1NC(=O)CCC(=O)O)oc1ccccc12 | -2 | 2 | -5 | 24 | 0 | / | / | /
O=C(NC1CC1)C1=C[C@H](c2csc3ccccc23)C[C@H](OCc2ccc(CO)cc2)O1 | 4 | 0 | -1 | 5 | 0 | / | / | /
O=C1CC(SCCc2nc3ccccc3[nH]2)C(=O)N1c1ccc(F)c(Cl)c1 (stereo not given) | 3 | 0 | -6 | 6 | 33* | 54* | 1 | 30*
CNc1ncnc2c1ncn2[C@H]1CN(CCN2CCOCC2)C[C@@H](CO)O1 | 2 | -2 | 14 | / | 0 | / | / | /
SMILES | MT1-MMP act inh | Rin1-Abl PPI inh | SKN-1 inh | Arr AP2 block | TbMetRS inhib | Tb MetRS conf | Jurkat tox | TbMetRS FP orth
c1ccc(CNc2nc3ccccc3[nH]2)cc1 | 7 | 2 | -2 | -7 | 26* | 35* | 9 | 20*
Cc1cc(N2CCN(C(C(=O)NC3CCCC3)C(C)(C)C)CC2)c2ccccc2n1 (stereo not given) | 0 | / | -7 | / | -1 | / | / | /
O=C(Nc1nnc([C@H]2C[C@H](O)[C@@H](CO)O2)s1)c1ccc(Oc2ccccc2)cc1 | 3 | 1 | 8 | / | 0 | / | / | /
CCS(=O)(=O)N1CCN(c2ccc(Cl)cc2[N+](=O)[O-])CC1 | 5 | -5 | 13 | 27 | 5.7* | 14* | 8 | 7
Nc1cc([N+](=O)[O-])cc2oc(-c3ccccc3)cc12 | -27 | -3 | 17 | -1 | -1 | / | / | /
O=C(COC(=O)CCCNC(=O)c1ccc(Cl)cc1)Nc1ccc(Br)cc1 | -2 | 2 | 11 | 14 | 0 | / | / | /
Cc1ccc(CS(=O)(=O)Cc2ccc(C(=O)NCCCN3CC(C)CC(C)C3)o2)cc1 (stereo not given) | -2 | 4 | 3 | -4 | -1 | / | / | /
Nc1ccc(CCc2nc3ccccc3o2)cc1 | 1 | 1 | 14 | -5 | 0 | / | / | /
O=C(COC(=O)c1ccccn1)c1ccc([N+](=O)[O-])cc1 | -13 | 1 | 4 | -12 | 0 | / | / | /
CC(C)(CC1(C)NC(=O)NC1=O)OCc1ccccc1 (stereo not given) | 5 | 1 | 13 | -20 | 0 | / | / | /
COc1ccc(Nc2nnc(SCC(=O)N(CC(C)C)C3CCS(=O)(=O)C3)s2)cc1 (stereo not given) | -1 | -4 | 8 | / | 11* | 29* | 9 | 18*
Clc1ccc(CNc2ncnc3[nH]ncc23)cc1Cl | 9 | 3 | -2 | -9 | 7.1* | 29* | -2 | 17*
O=C1COc2ccc(C(=O)CSc3nnc(NCc4ccccc4)s3)cc2N1 | 3 | 2 | -4 | -7 | 8.7* | 13* | 2 | 14
O=C(NCC(O)COc1ccc([N+](=O)[O-])cc1)Nc1ccccc1 (stereo not given) | 2 | -2 | -1 | -18 | 42* | 62* | 2 | 41*
O=C(NN=Cc1ccc2c(c1)CCN2)c1cccs1 | 4 | -3 | 28 | / | 0 | / | / | /
